From ChEMBL document CHEMBL4364301 (Eur J Med Chem, 2019)
The source made the active and inactive calls. The calls are words filed in the database; no cut-off is given here.

Tests used:
MCF7 [1] = assay: Antiproliferative activity against human MCF7 cells assessed as reduction in cell growth incubated for 96 hrs by propidium iodide based 2D monolayer assay; type: functional; conditions: MCF7, 96 h
MCF7 [2] = assay: Antiproliferative activity against human MCF7 cells assessed as T/C value at 3.2 x 10^-3 uM incubated for 96 hrs by propidium iodide based 2D monolayer assay; type: functional
MCF7 [3] = assay: Antiproliferative activity against human MCF7 cells assessed as T/C value at 1 x 10^1 uM incubated for 96 hrs by propidium iodide based 2D monolayer assay; type: functional
[4] = Toxicity in ip dosed NMRI nu/nu mouse assessed as maximum tolerated dose; type: organism-based; conditions: in vivo
CWR22R [5] = assay: Antitumor activity against human 22Rv1 cells xenografted in NMRI mouse assessed as reduction of tumor volume at 100 mg/kg, ip administered for 16 days and measured on day 10; type: functional, organism-based
Outline: (§1)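 Male NMRI nu/nu mice carried hind-flank 22Rv1 implants and were randomised at 80–200 mm³ tumour volume. Compound was given i.p. at 100 mg/kg/day as 16–18 daily doses in 10% EtOH, 10% Cremophor EL, 5% dextrose; vehicle controls were treated likewise. Tumours were measured by two-dimensional caliper twice weekly and reported as relative tumour volume. T/C was taken from group medians; doubling and quadrupling times were derived from tumour volume.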

[6] = Toxicity in NMRI mouse xenografted with human 22Rv1 cells assessed as survival rate at 100 mg/kg, ip administered for 16 days and measured on day 40; type: organism-based; conditions: in vivo
Outline: (§2)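 Male NMRI nu/nu 22Rv1-xenograft mice were dosed i.p. at 100 mg/kg/day for 16–18 daily doses in 10% EtOH, 10% Cremophor EL, 5% dextrose vehicle. Body weight was recorded to assess tolerance, and adjusted survival and group median body weight loss were reported.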

CWR22R [7] = assay: Antitumor activity against human 22Rv1 cells xenografted in NMRI mouse assessed as reduction of tumor volume at 100 mg/kg, ip administered for 16 days and measured on day 20; type: functional, organism-based; outline: as §1
[8] = Toxicity in NMRI mouse xenografted with human 22Rv1 cells assessed as body weight loss at 100 mg/kg, ip administered for 16 days and measured on day 40; type: organism-based; conditions: in vivo, 384 h; outline: as §2
CWR22R [9] = assay: Antitumor activity against human 22Rv1 cells xenografted in NMRI mouse assessed as tumor volume doubling time at 100 mg/kg, ip administered for 16 days (reference value: 2.7 day); type: functional; outline: as §1
CWR22R [10] = assay: Antitumor activity against human 22Rv1 cells xenografted in NMRI mouse assessed as tumor volume quadrupling time at 100 mg/kg, ip administered for 16 days (reference value: 6.2 day); type: functional; outline: as §1
CWR22R [11] = assay: Antitumor activity against human 22Rv1 cells xenografted in NMRI mouse assessed as inhibition of tumor growth by measuring T/C value at 100 mg/kg, ip administered for 16 days and measured on day 14; type: functional; outline: as §1
Androgen receptor = molecular target: T1, Androgen receptor (Rattus norvegicus, UniProt P15207); assay: Antagonist activity at GAL4-DBD fused rat androgen receptor expressed in UAS-bla 293 cells assessed as reduction in R1881-induced activation incubated for 16 hrs followed by fluorescence substrate addition and measured after 2 hrs by beta lactamase reporter gene assay; type: cell-based
T1 sequence (P15207 whole entry): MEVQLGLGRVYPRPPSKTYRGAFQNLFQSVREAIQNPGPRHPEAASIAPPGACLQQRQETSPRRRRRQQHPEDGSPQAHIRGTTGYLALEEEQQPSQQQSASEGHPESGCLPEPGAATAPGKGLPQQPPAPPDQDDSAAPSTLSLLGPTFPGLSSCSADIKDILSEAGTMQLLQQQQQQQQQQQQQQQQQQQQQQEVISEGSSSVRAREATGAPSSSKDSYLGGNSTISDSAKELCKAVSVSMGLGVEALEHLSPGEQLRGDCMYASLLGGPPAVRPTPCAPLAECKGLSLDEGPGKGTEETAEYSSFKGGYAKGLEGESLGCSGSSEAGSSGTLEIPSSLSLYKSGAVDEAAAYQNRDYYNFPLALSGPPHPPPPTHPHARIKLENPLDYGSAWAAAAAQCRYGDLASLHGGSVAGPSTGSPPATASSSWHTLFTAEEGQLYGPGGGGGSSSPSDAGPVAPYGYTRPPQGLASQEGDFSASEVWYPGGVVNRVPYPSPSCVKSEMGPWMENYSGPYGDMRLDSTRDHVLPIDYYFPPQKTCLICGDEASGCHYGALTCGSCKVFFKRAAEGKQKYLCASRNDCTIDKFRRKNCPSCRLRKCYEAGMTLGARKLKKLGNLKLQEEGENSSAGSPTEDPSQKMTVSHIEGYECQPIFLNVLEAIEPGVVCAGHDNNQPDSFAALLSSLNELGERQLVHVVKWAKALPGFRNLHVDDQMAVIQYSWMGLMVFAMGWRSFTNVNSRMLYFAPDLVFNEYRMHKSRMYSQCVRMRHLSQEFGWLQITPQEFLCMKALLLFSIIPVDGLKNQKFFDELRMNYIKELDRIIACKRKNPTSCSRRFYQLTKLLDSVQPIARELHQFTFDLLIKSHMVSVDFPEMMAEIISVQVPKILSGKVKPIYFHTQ

CC(O)(CSc1cc(C(F)(F)F)cc(C(F)(F)F)c1)C(=O)Nc1cccc(C(F)(F)C(F)(F)F)c1 (racemic)
IC50 (MCF7 [1]): 8.52 µM | IC70 (MCF7 [1]): 10.8 µM | T/C (MCF7 [2]): 86% | T/C (MCF7 [3]): 36%

CC(O)(COc1ccc(C(F)(F)C(F)(F)F)cc1)C(=O)Nc1cc(C(F)(F)F)cc(C(F)(F)F)c1 (racemic)
IC50 (MCF7 [1]): 4.01 µM | IC70 (MCF7 [1]): 6.15 µM | T/C (MCF7 [2]): 103% | T/C (MCF7 [3]): 26%

CC(O)(COc1ccc(S(F)(F)(F)(F)F)cc1)C(=O)Nc1cc(C(F)(F)F)cc(C(F)(F)F)c1 (racemic)
MTD [4]: 100 mg/kg | Activity (CWR22R [5]): Active | survival at 384 h [6]: 100% | Activity (CWR22R [7]): Active | Activity [8]: Non-Toxic | Time (CWR22R [9]): 6.7 days | Time (CWR22R [10]): 14.3 days | T/C (CWR22R [11]): 43.9%

CC(O)(COc1cccc(S(F)(F)(F)(F)F)c1)C(=O)Nc1ccc([N+](=O)[O-])c(C(F)(F)F)c1 (racemic)
IC50 (Androgen receptor): 0.54 µM

CC(O)(COc1ccccc1C(F)(F)F)C(=O)Nc1ccc(S(F)(F)(F)(F)F)cc1 (racemic)
IC50 (Androgen receptor): 1.81 µM
